ChEMBL document CHEMBL1275301, “Antihypertensive activity of newer 1,4-dihydro-5-pyrimidine carboxamides: synthesis and pharmacological evaluation” (2010)
Activity calls are given as the source filed them. No cut-off for these calls is given here.

Experiments:
Rattus norvegicus [1] = assay: Antihypertensive activity against DOCA-salt induced hypertension in albino rat assessed as reduction in systolic blood pressure at 10 mg/kg, po after 600 mins by tail-cuff method; type: functional; conditions: Artery, 10 h
In short: (§1)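 Rats given DOCA 20 mg/kg s.c. twice weekly in olive oil for 4 weeks, with 1% w/v NaCl as drinking water, reaching systolic 160–180 mm Hg. Rats were trained in restrainer and tail-cuff sessions. Compounds in 0.5% CMC were dosed at 10 mg/kg by oral feeding needle, with vehicle and nifedipine groups. BP was read before dosing and after, with the tail warmed at 37 °C for 2–5 min. Each compound was run three times in one week and readings averaged.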

Rattus norvegicus [2] = assay: Antihypertensive activity against DOCA-salt induced hypertension in albino rat assessed as reduction in systolic blood pressure at 10 mg/kg, po after 300 mins by tail-cuff method; type: functional; conditions: Artery, 5 h; in short: as §1
Rattus norvegicus [3] = assay: Antihypertensive activity against DOCA-salt induced hypertension in albino rat assessed as reduction in systolic blood pressure at 10 mg/kg, po after 30 mins by tail-cuff method; type: functional; conditions: Artery, 0.5 h; in short: as §1
Rattus norvegicus [4] = assay: Antihypertensive activity against DOCA-salt induced hypertension in albino rat assessed as reduction in systolic blood pressure at 10 mg/kg, po up to 360 mins by tail-cuff method; type: functional, organism-based; parameters: dose 10 mg/kg; conditions: Artery; in short: as §1
Rattus norvegicus [5] = assay: Antihypertensive activity against DOCA-salt induced hypertension in albino rat assessed as reduction in systolic blood pressure at 10 mg/kg, po after 60 mins by tail-cuff method; type: functional; conditions: Artery, 1 h; in short: as §1
Rattus norvegicus [6] = assay: Antihypertensive activity against DOCA-salt induced hypertension in albino rat assessed as reduction in systolic blood pressure at 10 mg/kg, po after 15 mins by tail-cuff method; type: functional; conditions: Artery, 0.25 h; in short: as §1
Rattus norvegicus [7] = assay: Antihypertensive activity against DOCA-salt induced hypertension in albino rat assessed as reduction in systolic blood pressure at 10 mg/kg, po after 360 mins by tail-cuff method; type: functional; conditions: Artery, 6 h; in short: as §1
Rattus norvegicus [8] = assay: Antihypertensive activity against DOCA-salt induced hypertension in albino rat assessed as reduction in systolic blood pressure at 10 mg/kg, po after 180 mins by tail-cuff method; type: functional; conditions: Artery, 3 h; in short: as §1
Rattus norvegicus [9] = assay: Antihypertensive activity against DOCA-salt induced hypertension in albino rat assessed as reduction in systolic blood pressure at 10 mg/kg, po after 120 mins by tail-cuff method; type: functional; conditions: Artery, 2 h; in short: as §1
Rattus norvegicus [10] = assay: Antihypertensive activity against DOCA-salt induced hypertension in albino rat assessed as reduction in systolic blood pressure at 10 mg/kg, po after 240 mins by tail-cuff method; type: functional; conditions: Artery, 4 h; in short: as §1
Rattus norvegicus [11] = assay: Antihypertensive activity against DOCA-salt induced hypertension in albino rat assessed as reduction in systolic blood pressure at 10 mg/kg, po after 900 mins by tail-cuff method; type: functional; conditions: Artery, 15 h; in short: as §1
Rattus norvegicus [12] = assay: Antihypertensive activity against DOCA-salt induced hypertension in albino rat assessed as reduction in systolic blood pressure at 10 mg/kg, po after 720 mins by tail-cuff method; type: functional; conditions: Artery, 12 h; in short: as §1

Structure (SMILES)	inhibition in vivo at 10 mg/kg (Rattus norvegicus [1])	inhibition in vivo at 10 mg/kg (Rattus norvegicus [2])	inhibition in vivo at 10 mg/kg (Rattus norvegicus [3])	Activity (Rattus norvegicus [4])	inhibition in vivo at 10 mg/kg (Rattus norvegicus [5])	inhibition in vivo at 10 mg/kg (Rattus norvegicus [6])	inhibition in vivo at 10 mg/kg (Rattus norvegicus [7])	inhibition in vivo at 10 mg/kg (Rattus norvegicus [8])	inhibition in vivo at 10 mg/kg (Rattus norvegicus [9])	inhibition in vivo at 10 mg/kg (Rattus norvegicus [10])	inhibition in vivo at 10 mg/kg (Rattus norvegicus [11])	inhibition in vivo at 10 mg/kg (Rattus norvegicus [12])
COc1ccc(C2N=C(SCc3ccccc3)NC(C)=C2C(=O)Nc2ccc(F)cc2)cc1OC (configuration not stated)	3.1%	7.2%	3.6%	Active	6.2%	1.5%	3.6%	12.9%	8.8%	11.8%	1%	1.5%
CC1=C(C(=O)Nc2ccc(F)cc2)C(c2ccc([N+](=O)[O-])cc2)N=C(SCc2ccccc2Cl)N1 (configuration not stated)	17.4%	18.5%	3.1%	Active	6.2%	1.5%	21.6%	12.4%	8.8%	15.9%	11.3%	13.9%
CC1=C(C(=O)Nc2ccc(Br)cc2)C(c2ccc(Cl)cc2Cl)N=C(SCc2ccc(Cl)cc2)N1 (configuration not stated)	30.3%	38.5%	6.7%	Active	11.8%	4.1%	39.7%	23.2%	17.5%	32.3%	22.1%	25.8%
CC1=C(C(=O)Nc2ccc([N+](=O)[O-])cc2)C(c2cccc([N+](=O)[O-])c2)N=C(SCc2ccc(F)cc2)N1 (configuration not stated)	30.3%	27.2%	4.1%	Active	7.2%	2.6%	36.1%	17.5%	13.4%	22.6%	15.4%	20.1%
COc1ccc(C2N=C(SCc3ccc(F)cc3)NC(C)=C2C(=O)Nc2ccc(F)cc2)cc1OC (configuration not stated)	21%	37.9%	6.7%	Active	11.8%	3.6%	37.1%	22.2%	15.5%	28.7%	15.4%	17%
COC(=O)C1=C(C)NC(C)=C(C(=O)OC)C1c1ccccc1[N+](=O)[O-] [NIFEDIPINE]	24.1%	32.3%	3.1%	Active	7.7%	1.5%	38.1%	17.5%	11.3%	25.6%	16.9%	18.6%
CC1=C(C(=O)Nc2ccc(Br)cc2)C(c2ccc(Cl)cc2Cl)N=C(SCc2ccccc2)N1 (configuration not stated)	17.4%	22.1%	3.6%	Active	6.7%	1.5%	24.2%	13.4%	10.3%	17.4%	8.2%	11.3%
CC1=C(C(=O)Nc2ccc([N+](=O)[O-])cc2)C(c2ccc(Br)cc2)N=C(SCc2ccccc2)N1 (configuration not stated)	27.2%	29.7%	3.6%	Active	8.2%	2.1%	37.6%	19.6%	13.4%	27.7%	19.5%	21.1%
CC1=C(C(=O)Nc2ccc([N+](=O)[O-])cc2)C(c2ccc(Br)cc2)N=C(SCc2ccc(Cl)cc2)N1 (configuration not stated)	34.4%	37.9%	6.2%	Active	10.8%	3.1%	39.2%	19.1%	13.9%	29.7%	19%	29.4%
CC1=C(C(=O)Nc2ccc(Br)cc2)C(c2ccc(Cl)cc2Cl)N=C(SCc2ccc(F)cc2)N1 (configuration not stated)	33.3%	38.5%	7.7%	Active	16.9%	3.6%	40.7%	28.4%	22.7%	36.4%	23.1%	27.3%
CC1=C(C(=O)Nc2ccc([N+](=O)[O-])cc2)C(c2ccc(Br)cc2)N=C(SCc2ccc(F)cc2)N1 (configuration not stated)	32.3%	34.4%	5.2%	Active	9.7%	2.6%	38.7%	17.5%	12.9%	27.2%	22.6%	27.3%
CC1=C(C(=O)Nc2ccc([N+](=O)[O-])cc2)C(c2cccc([N+](=O)[O-])c2)N=C(SCc2cccc(Cl)c2)N1 (configuration not stated)	19%	21%	4.1%	Active	8.2%	2.6%	21.6%	14.9%	12.4%	17.9%	10.8%	12.9%
COc1ccc(C2N=C(SCc3ccccc3)NC(C)=C2C(=O)Nc2ccc(Br)cc2)cc1 (configuration not stated)	11.3%	16.4%	2.6%	Active	5.6%	1%	18.6%	10.3%	8.2%	13.3%	5.6%	7.2%
CC1=C(C(=O)Nc2ccc([N+](=O)[O-])cc2)C(c2ccc(Br)cc2)N=C(SCc2cccc(Cl)c2)N1 (configuration not stated)	5.1%	9.2%	2.6%	Active	4.1%	2.1%	7.2%	9.3%	6.7%	11.8%	2.6%	2.6%
CC1=C(C(=O)Nc2ccc(F)cc2)C(c2ccc([N+](=O)[O-])cc2)N=C(SCc2ccc(Cl)cc2)N1 (configuration not stated)	28.2%	37.9%	6.7%	Active	11.8%	3.6%	39.7%	23.2%	16%	33.3%	16.9%	22.2%
COc1ccc(C2N=C(SCc3cccc(Cl)c3)NC(C)=C2C(=O)Nc2ccc(Br)cc2)cc1 (configuration not stated)	32.8%	39%	7.7%	Active	15.4%	3.1%	39.7%	27.3%	21.1%	33.8%	22.6%	26.8%
